Source: ChEMBL document CHEMBL4145673, “Glucopyranosylbianthrones from the Algerian Asphodelus tenuifolius: Structural Insights and Biological Evaluation on Melanoma Cancer Cells” (J Nat Prod, 2018)
Active and inactive are the calls of the source. The rule behind the calls is not given here.

Assays:
[1] = system: A-375; experiment: Induction of apoptosis in human A375 cells assessed as increase in hypodiploid nuclei at 20 to 40 uM measured after 48 hrs by propidium iodide staining based flow cytometry relative to control; type: functional
How it was run: (§1)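 A375 cells exposed 48 h (text gives 20, 30, 40 μM; methods give 10, 20, 40 μM), harvested, washed in cold PBS, stained 30 min at 4 °C in hypotonic PI buffer (0.1% sodium citrate, 0.1% Triton X-100, 25 μg/mL PI, 10 μg/mL RNase A). Flow cytometry for G0/G1, S, G2/M distribution and hypodiploid nuclei; means ± SD, triplicate determinations; two-way ANOVA with Bonferroni.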

[2] = system: A-375; experiment: Antiproliferative activity against human A375 cells measured after 48 hrs by MTT assay; type: functional, cell-based
How it was run: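 A375 melanoma cells grown in DMEM with 10% FBS, 2 mM L-glutamine, penicillin/streptomycin at 37 °C, 5% CO2, subcultured every 2 days; seeded 1 × 10^4/well in triplicate, exposed 48 h to 5−50 μM (DMSO stock diluted into medium; vehicle control 0.1% v/v DMSO). MTT conversion read-out; IC50 from viability dose−response curves versus DMSO-treated control.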

[3] = system: A-375; experiment: Cell cycle arrest in human A375 cells assessed as decrease in accumulation at G1-phase at 20 to 40 uM measured after 48 hrs by propidium iodide staining based flow cytometry; type: functional; how it was run: as §1
[4] = system: A-375; experiment: Cell cycle arrest in human A375 cells measured after 48 hrs by propidium iodide staining based flow cytometry; type: functional; how it was run: as §1
[5] = system: A-375; experiment: Cell cycle arrest in human A375 cells assessed as increase in accumulation at G2/M-phase at 20 to 40 uM measured after 48 hrs by propidium iodide staining based flow cytometry; type: functional; how it was run: as §1
[6] = system: A-375; experiment: Cell cycle arrest in human A375 cells assessed as decrease in accumulation at S-phase at 20 to 40 uM measured after 48 hrs by propidium iodide staining based flow cytometry; type: functional; how it was run: as §1
[7] = system: A-375; experiment: Cell cycle arrest in human A375 cells assessed as increase in accumulation at S-phase at 20 to 40 uM measured after 48 hrs by propidium iodide staining based flow cytometry; type: functional; how it was run: as §1

| SMILES | Activity [1] [%] | IC50 ([2]; a-375) [µM] | Activity [3] | Activity [2] | Activity [4] | Activity [5] | Activity [6] | IC50 ([2]; Homo sapiens, A-375, 48 h) [µM] | Activity [7] |
| --- | --- | --- | --- | --- | --- | --- | --- | --- | --- |
| Cc1cc(O)c2c(c1)[C@](O)(C1O[C@H](CO)[C@@H](O)[C@H](O)[C@H]1O)c1ccc(-c3c(C)cc(O)c4c3C(=O)c3cccc(O)c3C4=O)c(O)c1C2=O (atropisomer P) [listing 1 of 2 here] | 12.2 | 23.2 | – | – | – | – | – | – | – |
| Cc1cc(O)c2c(c1)[C@](O)(C1O[C@H](CO)[C@@H](O)[C@H](O)[C@H]1O)c1ccc(-c3c(C)cc(O)c4c3C(=O)c3cccc(O)c3C4=O)c(O)c1C2=O (atropisomer P) [listing 2 of 2 here] | – | – | Active | Dose-dependent effect | Dose-dependent effect | Active | Active | – | – |
| Cc1cc(O)c2c(c1)[C@](O)(C1O[C@H](CO)[C@@H](O)[C@H](O)[C@H]1O)c1ccc(-c3c(C)cc(O)c4c3C(=O)c3cccc(O)c3C4=O)c(O)c1C2=O (single isomer, unassigned; atropisomer M) [listing 1 of 2 here] | 13.2 | – | – | – | – | – | – | 20.6 | – |
| Cc1cc(O)c2c(c1)[C@](O)(C1O[C@H](CO)[C@@H](O)[C@H](O)[C@H]1O)c1ccc(-c3c(C)cc(O)c4c3C(=O)c3cccc(O)c3C4=O)c(O)c1C2=O (single isomer, unassigned; atropisomer M) [listing 2 of 2 here] | – | – | Active | Dose-dependent effect | Dose-dependent effect | – | – | – | Active |
